Shown are actives, neighbours in structure and some others; about 3.1% of the full set was active somewhere.
KCNQ1 inh – human KCNQ1 channel inhibition. B-score at 10 µM. AID 2642. actives 1.3% (n = 310,000). CHO-K1 KCNQ1, FluxOR thallium flux fluorescence; hits give high values;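 active = compounds whose thallium flux B-score, printed positive for inhibition, exceeds three library SD while starting fluorescence stays within three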;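 note: channel opened by potassium depolarization with thallium stimulus after 20 min compound exposure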
KCNK9 inh – human KCNK9 channel inhibition; Q9NPC2; HEK293 KCNK9, FluxOR thallium flux fluorescence; hits give low values; B-score at 10 µM; actives 1.2% (n = 310,000); AID 488922;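 active = ratio B-score over 3 SD below the library mean, with starting fluorescence within 5 SD of its mean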;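 note: negative B-score means less thallium flux so channel inhibition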
Target sequence (Q9NPC2 whole entry, looked up): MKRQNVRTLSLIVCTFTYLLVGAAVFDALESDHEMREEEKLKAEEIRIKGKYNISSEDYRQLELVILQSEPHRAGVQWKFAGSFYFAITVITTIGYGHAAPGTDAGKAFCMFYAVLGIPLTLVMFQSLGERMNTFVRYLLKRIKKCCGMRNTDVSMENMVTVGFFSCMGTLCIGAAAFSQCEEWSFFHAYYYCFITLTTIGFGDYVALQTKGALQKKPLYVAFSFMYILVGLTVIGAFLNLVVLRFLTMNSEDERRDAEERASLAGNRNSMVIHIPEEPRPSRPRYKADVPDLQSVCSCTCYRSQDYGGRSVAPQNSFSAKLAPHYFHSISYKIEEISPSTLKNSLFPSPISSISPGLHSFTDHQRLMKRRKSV
KCNK3 inh – human KCNK3 channel inhibition, primary screen; O14649; CHO-KCNK3 thallium flux, FluxOR fluorescence; hits give low values; B-score at 10 µM; actives 0.84% (n = 340,000); AID 602410;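 active = B-score under library mean minus 4 SD, starting fluorescence ratio at most library mean plus 5 SD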;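 note: more negative B-score means stronger inhibition of thallium flux through KCNK3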
KCNQ1 act – potentiates or activates the human KCNQ1 potassium channel | P51787 | CHO-K1 KCNQ1, thallium flux FluxOR fluorescence; hits give high values | B-score at 10 µM | actives 0.35% (n = 310,000);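 active = fluorescence ratio B-score, a plate-corrected score, at least three library SD, with initial intensity B-score within 5 SD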
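Test system: CHO-K1 cells stably expressing KCNQ1 / Medium: assay buffer / Also added: depolarizing K+/Tl+ stimulus, K2SO4 and Tl2SO4 each 12.5 mM in 5x stock / Incubation: 90 min dye loading and 20 min compound exposure, both at room temperature / Signal: thallium influx via FluxOR fluorescence, kinetic imaging / Evaluation: B score of baseline-normalized fluorescence ratio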
hERG rescue – hERG (human) protection from proarrhythmic block | Q12809 | CHO-hERG, FluxOR thallium flux, dofetilide IC70 present | activation (rescue from dofetilide block), less the hit threshold, % at 10 µM | actives 0.51% (n = 310,000) | AID 1511;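 active = activation above the mean of controls blocked by dofetilide plus 5 SD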;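 note: thallium influx through hERG after potassium depolarization seen as dye fluorescence rise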
Active calls of the source: *.

Results for Cc1cc2ccccn2c1C(=O)c1ccc(F)cc1 ?
KCNQ1 inh: inactive; KCNK9 inh: -7.2*; KCNK3 inh: inactive; KCNQ1 act: inactive; hERG rescue: -6

What do the screens show for `COc1ccc(-c2cc(C)no2)cc1S(=O)(=O)NCCCN1CCCCCC1`?
KCNQ1 inh: inactive; KCNK9 inh: inactive; KCNK3 inh: inactive; KCNQ1 act: inactive; hERG rescue: -4

How did COc1ccc(NC(=O)Cc2coc3cc(C)c(C(C)C)cc23)cc1S(=O)(=O)N1CCOCC1 do in these assays?
KCNQ1 inh: inactive; KCNK9 inh: inactive; KCNK3 inh: inactive; KCNQ1 act: inactive; hERG rescue: -13

What do the screens show for `Cc1cc(Cl)c2oc(C(=O)N(C)Cc3ccon3)c(C)c2c1`?
KCNQ1 inh: inactive; KCNK9 inh: inactive; KCNK3 inh: inactive; KCNQ1 act: inactive; hERG rescue: -5

Results for CC1CCCCC1NC(=S)NC(=O)c1cccs1 (stereo not drawn) ?
KCNQ1 inh: inactive; KCNK9 inh: inactive; KCNK3 inh: inactive; KCNQ1 act: 20*; hERG rescue: 5.2*

Results for C=C[C@@]1(C)CC(=O)[C@]2(O)[C@@]3(C)[C@@H](O)CCC(C)(C)[C@@H]3[C@H](OC(C)=O)[C@H](O)[C@@]2(C)O1 ?
KCNQ1 inh: inactive; KCNK9 inh: inactive; KCNK3 inh: inactive; KCNQ1 act: 13*; hERG rescue: -13

What do the screens show for `CCOC(=O)c1c(C(C)(C)C)oc2ccc(OCC#N)cc12`?
KCNQ1 inh: 6*; KCNK9 inh: inactive; KCNK3 inh: inactive; KCNQ1 act: inactive; hERG rescue: -7

Results for CCCCn1nc(NC(=O)COC)c2cc3ccc(C)cc3nc21 ?
KCNQ1 inh: inactive; KCNK9 inh: inactive; KCNK3 inh: inactive; KCNQ1 act: inactive; hERG rescue: 9.0*

How did O=C1NC[C@H](CC2CCCCC2)N(CCc2cccc(F)c2)C1=O do in these assays?
KCNQ1 inh: inactive; KCNK9 inh: inactive; KCNK3 inh: inactive; KCNQ1 act: inactive; hERG rescue: -8

Results for CCOC(=O)C1=C(c2ccccc2)NC(=O)NC1c1ccc(OC)c(OC)c1 (stereo not drawn) ?
KCNQ1 inh: inactive; KCNK9 inh: inactive; KCNK3 inh: inactive; KCNQ1 act: inactive; hERG rescue: 5.7*

Results for O=c1c(-c2ccc(Cl)cc2)[n+]([O-])c2ccccc2n1O ?
KCNQ1 inh: inactive; KCNK9 inh: inactive; KCNK3 inh: inactive; KCNQ1 act: 32*; hERG rescue: 40*

What do the screens show for `Cc1ccc(S(=O)(=O)NC(=S)NC2CCCCC2)cc1`?
KCNQ1 inh: inactive; KCNK9 inh: inactive; KCNK3 inh: inactive; KCNQ1 act: inactive; hERG rescue: 7.5*

Results for C/C(=N\N1CCN(c2ccccc2)CC1)c1ccc(O)cc1 ?
KCNQ1 inh: inactive; KCNK9 inh: inactive; KCNK3 inh: inactive; KCNQ1 act: inactive; hERG rescue: -9

What do the screens show for `FC(F)C(F)(F)C(F)(F)C(F)(F)c1cc(-c2ccccc2)n[nH]1`?
KCNQ1 inh: inactive; KCNK9 inh: -7.8*; KCNK3 inh: inactive; KCNQ1 act: inactive; hERG rescue: -19

Results for O=c1[nH]c(C2CC2)nc2sc3c(c12)CCCC3 ?
KCNQ1 inh: inactive; KCNK9 inh: inactive; KCNK3 inh: inactive; KCNQ1 act: inactive; hERG rescue: -6

What do the screens show for `Cn1nnnc1SCC(=O)Nc1cc(S(=O)(=O)N2CCCCC2)ccc1Cl`?
KCNK3 inh: inactive

How did C=CCn1c(O)c(N=NC(=S)Nc2ccccc2C)c2cc(S(=O)(=O)N3CCOCC3)ccc21 do in these assays?
KCNQ1 inh: inactive; KCNK9 inh: inactive; KCNK3 inh: inactive; KCNQ1 act: 9*; hERG rescue: -2

How did O=C(C[C@H]1C/C=C\CCC(=O)O[C@@H](c2ccccc2)CNC1=O)NCCO do in these assays?
KCNK3 inh: inactive

Results for CN(C)S(=O)(=O)c1ccc2c(c1)Cc1cc(S(=O)(=O)N(C)C)ccc1-2 ?
KCNQ1 inh: inactive; KCNK9 inh: inactive; KCNK3 inh: inactive; KCNQ1 act: inactive; hERG rescue: 0

How did C=CCN=C1S/C(=C\c2ccc(N(C)C)cc2)C(=O)N1CC=C do in these assays?
KCNQ1 inh: inactive; KCNK9 inh: inactive; KCNK3 inh: inactive; KCNQ1 act: inactive; hERG rescue: -4

Results for CCOC(=O)c1cc2cc(OCc3ccccc3)ccc2nc1C ?
KCNQ1 inh: inactive; KCNK9 inh: inactive; KCNK3 inh: inactive; KCNQ1 act: inactive; hERG rescue: -2

What do the screens show for `CCc1nnc(NS(=O)(=O)c2ccc(NC(=O)c3cccc(Cl)c3)cc2)s1`?
KCNQ1 inh: inactive; KCNK9 inh: inactive; KCNK3 inh: inactive; KCNQ1 act: inactive; hERG rescue: -14

What do the screens show for `COC(=O)c1sc(NC(=S)NC(=O)c2cccc(C)c2)nc1C`?
KCNQ1 inh: inactive; KCNK9 inh: inactive; KCNK3 inh: inactive; KCNQ1 act: inactive; hERG rescue: 6.2*

Results for CCOC(=O)C1=C(C)N=c2s/c(=C\c3ccc(OCC(=O)O)cc3)c(=O)n2C1c1ccc(Cl)cc1 (stereo not drawn) ?
KCNQ1 inh: 7*; KCNK9 inh: inactive; KCNK3 inh: inactive; KCNQ1 act: inactive; hERG rescue: -7

Results for Cc1ccc(-c2ccc(OC(=O)c3ccc(=O)[nH]c3)c(C)c2)cc1 ?
KCNQ1 inh: inactive; KCNK9 inh: inactive; KCNK3 inh: inactive; KCNQ1 act: inactive; hERG rescue: -5

What do the screens show for `CC(C)OC(=O)CSc1nnc2c(n1)[nH]c1ccc(F)cc12`?
KCNQ1 inh: inactive; KCNK9 inh: inactive; KCNK3 inh: inactive; KCNQ1 act: inactive; hERG rescue: -5

Results for CCN(CC)S(=O)(=O)c1cccc(NC(=O)CCNC(=O)NC23CC4CC(CC(C4)C2)C3)c1 ?
KCNQ1 inh: 8*; KCNK9 inh: inactive; KCNK3 inh: inactive; KCNQ1 act: inactive; hERG rescue: -13

What do the screens show for `O=C1CN(S(=O)(=O)c2cccc(Br)c2)CCN1`?
KCNK3 inh: inactive

What do the screens show for `CNc1c([N+](=O)[O-])cnn1-c1ccc(Cl)cc1`?
KCNQ1 inh: inactive; KCNK9 inh: -7.9*; KCNK3 inh: inactive; KCNQ1 act: inactive; hERG rescue: -6

How did CC(=O)Nc1c2c3c(cccc3n(C)c1=O)C(=O)c1ccccc1-2 do in these assays?
KCNQ1 inh: inactive; KCNK9 inh: inactive; KCNK3 inh: inactive; KCNQ1 act: inactive; hERG rescue: -8

Results for COc1cccc(C(=O)N2CCN(C(=O)c3ccc(-c4ccccc4)cc3)CC2)c1OC ?
KCNQ1 inh: inactive; KCNK9 inh: inactive; KCNK3 inh: inactive; KCNQ1 act: inactive; hERG rescue: -6

How did CCOC(=O)[C@H]1[C@H]2COc3ccc(OC)cc3[C@@H]2N2C(=O)CN(CC3CCCO3)C(=O)[C@@]12C (stereo partly drawn) do in these assays?
KCNK3 inh: inactive

Bioassay records as filed in PubChem.
